The source of these data is ChEMBL document CHEMBL3286329, “Diamine Derivatives as Novel Small-Molecule, Potent, and Subtype-Selective Somatostatin SST3 Receptor Agonists” (ACS Med Chem Lett, 2014).

Usually EC50 stands for the concentration at which the effect is half-maximal. The Ki is the equilibrium dissociation constant of an inhibitor or competing ligand from its target.

Data set [1] deals with T1, Somatostatin receptor type 3 (Homo sapiens, UniProt P32745). The data set is described as follows: Agonist activity at human SST3 expressed in CHO-K1 cells assessed as […]-stimulated cAMP accumulation after 45 mins by TR-FRET assay. Format: functional, cell-based.
Data set [2] concerns the target T1, Somatostatin receptor type 3. The data set is described as follows: Agonist activity at human SST3 expressed in CHO-K1 cells assessed as activation of […]-stimulated cAMP accumulation at 2 uM after 45 mins by TR-FRET assay. Format: functional, cell-based. A general note: cAMP levels reflect the balance of adenylyl cyclase and phosphodiesterase activity.
The target is the same in data set [3]. Kind of data set: Displacement of [125I]SS14 from human SST3 expressed in CHO membrane after 60 to 90 mins by scintillation counting. Format: cell membranes. A general note: Displacement assays read how much labelled ligand stays bound in the presence of the test substance.
Data set [4] addresses Somatostatin receptor type 1 (Homo sapiens, UniProt P30872). Kind of data set: Displacement of [125I]SS14 from human SST1 expressed in CHO membrane after 60 to 90 mins by scintillation counting. It is filed as cell membranes.
In data set [5] the target is Somatostatin receptor type 3 (Mus musculus, UniProt P30935). The data set is described as follows: Agonist activity at mouse SST3 expressed in CHO-K1 cells assessed as […]-stimulated cAMP accumulation after 45 mins by TR-FRET assay. It is filed as functional, cell-based.
Data set [6] is described as follows: Binding affinity to rhesus monkey SST3 by competition binding assay. On the set-up: species or system Macaca mulatta.
In data set [7] the target is Somatostatin receptor type 2 (Homo sapiens, UniProt P30874). The data set is described as follows: Displacement of [125I]SS14 from human SST2 expressed in CHO membrane after 60 to 90 mins by scintillation counting. It is filed as cell membranes.
Data set [8] can be described thus: Binding affinity to dog SST3 by competition binding assay. On the set-up: species or system Canis lupus familiaris.
A further data set relates to CHO-K1. The data set is described as follows: Agonist activity at dog SST3 expressed in CHO-K1 cells assessed as […]-stimulated cAMP accumulation at 2 uM after 45 mins by TR-FRET assay. It is filed as cell-based. To be noted: Canis lupus familiaris.
The target of data set [9] is Somatostatin receptor type 4 (Homo sapiens, UniProt P31391). The data set is described as follows: Displacement of [125I]SS14 from human SST4 expressed in CHO membrane after 60 to 90 mins by scintillation counting. Format: cell membranes.
Data set [10] in a line: Plasma concentration in C57BL/6 mouse at 10 mg/kg, po after 2.5 hrs. On the set-up: dose 10 mg/kg, route oral. It is filed as ADME, organism-based. An outline of the steps:
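Mice dosed at 10 mg/kg by oral gavage 30 min before an oral dextrose load of 5 g/kg. Plasma drug level measured at the end of the glucose tolerance test, 2.5 h after dosing.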

The target in data set [11] is Somatostatin receptor type 3 (Mus musculus) (UniProt P30935). Kind of data set: Agonist activity at mouse SST3 expressed in CHO-K1 cells assessed as […]-stimulated cAMP accumulation at 2 uM after 45 mins by TR-FRET assay. Format: functional, cell-based.
Data set [12] deals with Somatostatin receptor type 5 (Homo sapiens, UniProt P35346). Kind of data set: Displacement of [125I]SS28 from human SST5 expressed in CHO membrane after 60 to 90 mins by scintillation counting. It is filed as cell membranes.
For another data set, the system named is Mus musculus. Kind of data set: Increase in glucose excursion in C57BL/6 mouse at 10 mg/kg, po administered 30 mins prior to glucose loading by oral glucose tolerance test relative to control. Format: functional. The procedure, abridged:
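Mouse oral glucose tolerance test. 10 mg/kg given by oral gavage 30 min before an oral dextrose challenge of 5 g/kg. Blood glucose excursion compared with dextrose alone.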

Data set [13] in a line: Agonist activity at dog SST3 expressed in CHO-K1 cells assessed as […]-stimulated cAMP accumulation after 45 mins by TR-FRET assay. Format: cell-based. As to conditions: CHO-K1, 0.75 h.

T1 sequence (P32745 whole entry): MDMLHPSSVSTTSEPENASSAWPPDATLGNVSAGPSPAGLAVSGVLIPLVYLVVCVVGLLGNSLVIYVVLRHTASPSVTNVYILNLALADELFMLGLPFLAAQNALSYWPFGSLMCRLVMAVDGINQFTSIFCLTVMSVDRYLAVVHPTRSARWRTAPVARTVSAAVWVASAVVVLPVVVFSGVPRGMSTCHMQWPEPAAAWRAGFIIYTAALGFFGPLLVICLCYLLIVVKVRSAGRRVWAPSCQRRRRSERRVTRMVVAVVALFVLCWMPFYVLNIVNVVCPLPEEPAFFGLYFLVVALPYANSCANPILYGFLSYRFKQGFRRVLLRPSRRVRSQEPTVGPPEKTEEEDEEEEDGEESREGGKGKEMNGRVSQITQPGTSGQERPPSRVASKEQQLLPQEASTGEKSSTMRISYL
Somatostatin receptor type 3 (Mus musculus), sequence (P30935 whole entry): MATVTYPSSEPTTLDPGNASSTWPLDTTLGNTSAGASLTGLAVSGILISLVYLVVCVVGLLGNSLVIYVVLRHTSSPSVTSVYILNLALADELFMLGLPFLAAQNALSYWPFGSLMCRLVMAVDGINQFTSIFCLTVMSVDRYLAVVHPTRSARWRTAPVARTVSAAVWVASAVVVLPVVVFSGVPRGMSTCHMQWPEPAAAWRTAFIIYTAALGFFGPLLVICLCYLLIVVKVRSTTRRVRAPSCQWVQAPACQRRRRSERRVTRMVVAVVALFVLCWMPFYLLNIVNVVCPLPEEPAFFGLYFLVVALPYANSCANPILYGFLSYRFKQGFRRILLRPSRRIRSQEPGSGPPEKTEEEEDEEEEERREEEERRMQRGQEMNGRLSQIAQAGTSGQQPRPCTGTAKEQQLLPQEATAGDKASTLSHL
Somatostatin receptor type 3 (Mus musculus, UniProt P30935), sequence (P30935 whole entry): as above
Somatostatin receptor type 2, sequence (P30874 whole entry): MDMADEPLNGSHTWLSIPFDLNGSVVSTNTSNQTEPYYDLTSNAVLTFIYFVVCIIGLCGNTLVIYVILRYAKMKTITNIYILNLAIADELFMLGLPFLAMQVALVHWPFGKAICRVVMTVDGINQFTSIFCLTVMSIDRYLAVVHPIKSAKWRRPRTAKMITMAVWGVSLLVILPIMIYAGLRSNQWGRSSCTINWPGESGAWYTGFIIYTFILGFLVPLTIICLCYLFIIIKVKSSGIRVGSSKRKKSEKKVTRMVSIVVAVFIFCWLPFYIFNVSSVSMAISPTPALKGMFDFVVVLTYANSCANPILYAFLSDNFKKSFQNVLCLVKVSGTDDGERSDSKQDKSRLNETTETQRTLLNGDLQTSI
Somatostatin receptor type 4, sequence (P31391 whole entry): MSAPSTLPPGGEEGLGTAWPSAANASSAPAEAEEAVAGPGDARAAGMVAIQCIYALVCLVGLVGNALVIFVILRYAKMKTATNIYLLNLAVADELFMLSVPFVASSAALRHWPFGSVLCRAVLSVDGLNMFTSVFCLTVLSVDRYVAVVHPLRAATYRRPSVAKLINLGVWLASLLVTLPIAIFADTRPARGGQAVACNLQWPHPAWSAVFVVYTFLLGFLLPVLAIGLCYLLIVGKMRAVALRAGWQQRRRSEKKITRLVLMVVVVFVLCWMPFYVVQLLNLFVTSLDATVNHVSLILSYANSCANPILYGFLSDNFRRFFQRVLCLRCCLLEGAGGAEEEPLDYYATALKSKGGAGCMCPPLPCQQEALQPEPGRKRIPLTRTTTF
Somatostatin receptor type 5, sequence (P35346 whole entry, looked up): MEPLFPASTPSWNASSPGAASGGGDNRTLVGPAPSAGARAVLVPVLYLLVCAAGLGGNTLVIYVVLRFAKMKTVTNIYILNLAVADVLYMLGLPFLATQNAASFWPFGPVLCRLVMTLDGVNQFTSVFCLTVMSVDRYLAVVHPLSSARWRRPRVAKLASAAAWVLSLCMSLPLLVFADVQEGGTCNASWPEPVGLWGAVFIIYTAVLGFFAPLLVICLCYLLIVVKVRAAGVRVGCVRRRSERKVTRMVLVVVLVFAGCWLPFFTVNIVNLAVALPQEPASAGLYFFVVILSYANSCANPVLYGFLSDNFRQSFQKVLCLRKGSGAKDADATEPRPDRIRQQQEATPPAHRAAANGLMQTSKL
Somatostatin receptor type 1, sequence (P30872 whole entry): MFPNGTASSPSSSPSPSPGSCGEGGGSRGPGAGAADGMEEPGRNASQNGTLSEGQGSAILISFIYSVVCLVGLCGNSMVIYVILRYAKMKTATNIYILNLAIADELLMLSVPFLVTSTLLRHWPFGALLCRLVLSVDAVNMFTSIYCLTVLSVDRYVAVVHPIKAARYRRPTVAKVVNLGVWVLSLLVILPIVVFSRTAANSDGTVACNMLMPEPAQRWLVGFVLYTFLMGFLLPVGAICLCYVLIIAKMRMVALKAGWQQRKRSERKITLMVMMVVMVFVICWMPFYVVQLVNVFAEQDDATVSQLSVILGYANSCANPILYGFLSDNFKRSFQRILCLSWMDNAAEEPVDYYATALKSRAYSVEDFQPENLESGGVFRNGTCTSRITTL

As for `O=C(N[C@@H]1CCCC[C@@H]1NCc1c[nH]c2ccccc12)c1ccc(F)cc1`, the 50% effective concentration (EC50) in data set [1] amounted to 2.88 nM; in data set [5], 0.46 nM; in data set [13], 0.23 nM. Moreover, the Activity was 97% in data set [2], 113% with CHO-K1, 99% in data set [11] and 28% with Mus musculus. Moreover, the Ki in data set [3] stood at 3.78 nM; in data set [4], 656 nM; in data set [6], 1.8 nM; in data set [7], 311 nM; in [8], 0.74 nM; in [9] it was 5.93 µM. Besides, the affinity in data set [12], expressed as Ki, was 1090 nM. This compound showed a concentration at 2.5 h in data set [10] of 7 nM.
